Source: ChEMBL document CHEMBL4145558, “Structure-Activity Relationship Study on Odoamide: Insights into the Bioactivities of Aurilide-Family Hybrid Peptide-Polyketides” (ACS Med Chem Lett, 2018)

What was measured:
[1] = Permeability of the compound in pH 7.4 phosphate buffer solution after 4 hrs by LC-MS/MS based PAMPA assay; format: ADME; details: read-out: permeability
In short: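 PAMPA run at pH 7.4, under the in vitro bioassay conditions.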

A549 = experiment: Cytotoxicity against human A549 cells assessed as inhibition of cell growth after 72 hrs by MTS assay; format: functional, cell-based; details: A549, 72 h
In short: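 A549 cells exposed to each peptide for 72 h; growth read by MTS assay. IC50 taken as the concentration giving 50% growth inhibition, n = 3.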

[2] = Protein binding in 10% fetal bovine serum at 1 uM after 4 hrs in presence of cell culture medium by rapid equilibrium dialysis based LC-MS/MS analysis; format: ADME, cell-free, Bos taurus; details: cattle, 10% fetal bovine serum in cell culture medium; read-out: PB (converted)
In short: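 Peptides tested in cell culture medium supplemented with 10% (v/v) fetal bovine serum. The ratio of unbound peptide was determined.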

Papp at 4 h [1] [×10⁻⁶ cm/s]	fraction unbound at 4 h, 1 µM [2]	Structure (SMILES)	IC50 (A549) [nM]
> 1		CCC[C@H](C)[C@H]1OC(=O)[C@H](C)N(C)C(=O)[C@H]([C@@H](C)CC)NC(=O)CCN(C)C(=O)[C@@H](Cc2ccccc2)N(C)C(=O)[C@H](C)NC(=O)[C@@H]([C@@H](C)CC)OC(=O)/C(C)=C/C[C@H](O)[C@@H]1C	74
> 1	0.028	CCC[C@H](C)[C@H]1OC(=O)[C@H](C)N(C)C(=O)[C@H]([C@@H](C)CC)NC(=O)CN(C)C(=O)[C@@H](Cc2ccccc2)N(C)C(=O)[C@H](C)NC(=O)[C@@H]([C@@H](C)CC)OC(=O)/C(C)=C/C[C@H](OC)[C@@H]1C	4.3
> 1		CCC[C@H](C)[C@H]1OC(=O)[C@H](C)N(C)C(=O)[C@H]([C@@H](C)CC)NC(=O)CN(C)C(=O)[C@@H](Cc2ccccc2)N(C)C(=O)[C@@H](C)NC(=O)[C@@H]([C@@H](C)CC)OC(=O)/C(C)=C/C[C@H](O)[C@@H]1C	1550
> 1	0.145	CCC[C@H](C)[C@H]1OC(=O)[C@@H](C)N(C)C(=O)[C@H]([C@@H](C)CC)NC(=O)CN(C)C(=O)[C@@H](Cc2ccccc2)N(C)C(=O)[C@H](C)NC(=O)[C@@H]([C@@H](C)CC)OC(=O)/C(C)=C/C[C@H](O)[C@@H]1C	1.9
> 1	0.241	CCC[C@H](C)[C@H]1OC(=O)[C@H](C)N(C)C(=O)[C@H]([C@@H](C)CC)NC(=O)CN(C)C(=O)[C@@H](Cc2ccccc2)N(C)C(=O)[C@H](C)NC(=O)[C@@H]([C@@H](C)CC)OC(=O)/C(C)=C/C[C@H](O)[C@@H]1C	4.2

The next lines start with the compound.

Structure (SMILES)	Papp at 4 h [1] [×10⁻⁶ cm/s]	fraction unbound at 4 h, 1 µM [2]	IC50 (A549) [nM]
CCC[C@H](C)[C@H]1OC(=O)[C@H](C)N(C)C(=O)[C@@H]([C@@H](C)CC)NC(=O)CN(C)C(=O)[C@@H](Cc2ccccc2)N(C)C(=O)[C@H](C)NC(=O)[C@@H]([C@@H](C)CC)OC(=O)/C(C)=C/C[C@H](O)[C@@H]1C			645
CCC[C@H](C)[C@H]1OC(=O)[C@H](C)N(C)C(=O)[C@H]([C@@H](C)CC)NC(=O)CN(C)C(=O)[C@@H](Cc2ccccc2)N(C)C(=O)[C@H](C)NC(=O)[C@@H]([C@@H](C)CC)OC(=O)/C(C)=C/C=C/[C@@H]1C			28
CCC[C@H](C)[C@H]1OC(=O)[C@H](C)N(C)C(=O)[C@H]([C@@H](C)CC)NC(=O)CN(C)C(=O)[C@H](Cc2ccccc2)N(C)C(=O)[C@H](C)NC(=O)[C@@H]([C@@H](C)CC)OC(=O)/C(C)=C/C[C@H](O)[C@@H]1C			48
CCC[C@H](C)[C@@H](O)[C@@H](C)[C@@H]1C/C=C(\C)C(=O)O[C@H]([C@@H](C)CC)C(=O)N[C@@H](C)C(=O)N(C)[C@H](Cc2ccccc2)C(=O)N(C)CC(=O)N[C@@H]([C@@H](C)CC)C(=O)N(C)[C@@H](C)C(=O)O1			4.5
CCC[C@H](C)[C@H]1OC(=O)[C@H](C)N(C)C(=O)[C@H]([C@@H](C)CC)NC(=O)CN(C)C(=O)[C@@H](Cc2ccccc2)NC(=O)[C@H](C)NC(=O)[C@@H]([C@@H](C)CC)OC(=O)/C(C)=C/C[C@H](O)[C@@H]1C			5.4
CCC[C@H](C)[C@H]1OC(=O)[C@H](C)N(C)C(=O)[C@H]([C@@H](C)CC)NC(=O)CNC(=O)[C@@H](Cc2ccccc2)N(C)C(=O)[C@H](C)NC(=O)[C@@H]([C@@H](C)CC)OC(=O)/C(C)=C/C[C@H](O)[C@@H]1C	> 1		31
